The source of these data is ChEMBL document CHEMBL4619740, “Chalcones bearing a 3,4,5-trimethoxyphenyl motif are capable of selectively inhibiting oncogenic K-Ras signaling” (Bioorg Med Chem Lett, 2020).

Structures are written as SMILES. pIC50: −log10 of the molar value. Activity calls are given as the source filed them. The rule behind the calls is not given here.

The subject of assay [1] is GTPase HRas (Homo sapiens), P01112 [G12V]. The experiment in a line: Inhibition of GFP-tagged HRAS G12V mutant (unknown origin) expressed in MDCK cells assessed as reduction in ERK phosphorylation level incubated for 48 hrs by Western blot analysis. The class given is cell-based. The essentials: (§1)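 MDCK cells stably expressing GFP-tagged K-RasG12V or H-RasG12V treated 48 h; lysates immunoblotted with anti-ppERK or anti-pAkt (S473) antibodies, total ERK and Akt as loading controls. Quantified as means ± S.E.M. of three independent experiments versus DMSO-treated cells; one-way ANOVA.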

For assay [2], the system named is GTPase KRas (Homo sapiens), P01116 [G12V]. The experiment in a line: Inhibition of GFP-tagged KRAS G12V mutant (unknown origin) expressed in MDCK cells assessed as MARCK phosphorylation level at 25 uM incubated for 48 hrs by Western blot analysis (reference value: 1.00 +/- 0.13). The class given is cell-based. Background: Immunoblotting shows a protein as a band on a membrane.
GTPase KRas (Homo sapiens), P01116 [G12V], sequence (P01116 whole entry G12V): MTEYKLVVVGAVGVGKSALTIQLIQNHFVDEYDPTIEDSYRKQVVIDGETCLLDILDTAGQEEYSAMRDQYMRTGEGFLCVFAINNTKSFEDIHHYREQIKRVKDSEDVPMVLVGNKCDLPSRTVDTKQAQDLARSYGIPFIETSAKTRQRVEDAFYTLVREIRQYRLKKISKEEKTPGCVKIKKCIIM

Assay [3] has the same test system. The assay can be described thus: Inhibition of GFP-tagged KRAS G12V mutant (unknown origin) expressed in MDCK cells assessed as MARCK phosphorylation level at 1 uM incubated for 48 hrs by Western blot analysis (reference value: 1.00 +/- 0.13). The class given is cell-based.
Assay [4] deals with GTPase HRas (Homo sapiens), P01112 [G12V]. The assay can be described thus: Inhibition of GFP-tagged HRAS G12V mutant (unknown origin) expressed in MDCK cells cotransfected with mCherry-CAXX assessed as effect on HRAS G12V-plasma membrane dissociation incubated for 48 hrs by quantitative confocal microscopic method. The class given is cell-based. In short, it runs like this: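 MDCK cells stably co-expressing mGFP-RasG12V (K- or H-) and mCherry-CAAX endomembrane marker treated with a range of concentrations for 48 h, fixed in 4% paraformaldehyde, imaged by quantitative confocal microscopy. Fraction of mCherry-CAAX co-localized with GFP-Ras by Manders coefficient; IC50 for PM dissociation estimated from dose-response plots of three independent experiments.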
GTPase HRas (Homo sapiens), P01112 [G12V], sequence (P01112 whole entry G12V): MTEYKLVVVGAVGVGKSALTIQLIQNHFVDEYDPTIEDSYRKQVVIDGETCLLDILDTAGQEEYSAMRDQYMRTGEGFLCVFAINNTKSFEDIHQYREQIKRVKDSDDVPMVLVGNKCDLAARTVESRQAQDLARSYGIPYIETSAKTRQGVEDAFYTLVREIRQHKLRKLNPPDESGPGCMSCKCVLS

The target in assay [5] is GTPase KRas (Homo sapiens) (UniProt P01116). The experiment in a line: Inhibition of KRAS in human NCI-H358 cells assessed as MARCK phosphorylation level at 25 uM incubated for 48 hrs by Western blot analysis (reference value: 1.00 +/- 0.39). The class given is cell-based.
GTPase KRas (Homo sapiens), sequence (P01116 whole entry, looked up): as the sequence (P01116 whole entry G12V) above, with V12G counted along it
For assay [6] the target is unchanged. The experiment in a line: Inhibition of KRAS in human NCI-H358 cells assessed as increase in MARCK phosphorylation level incubated for 48 hrs by Western blot analysis.
For assay [7], the system named is GTPase KRas (Homo sapiens), P01116 [G12V]. The experiment in a line: Inhibition of GFP-tagged KRAS G12V mutant (unknown origin) expressed in MDCK cells assessed as reduction in ERK phosphorylation level incubated for 48 hrs by Western blot analysis. It counts as cell-based. The essentials: as §1
For assay [8], the system named is GTPase HRas (Homo sapiens), P01112 [G12V]. The assay can be described thus: Inhibition of GFP-tagged HRAS G12V mutant (unknown origin) expressed in MDCK cells assessed as reduction in Akt phosphorylation level incubated for 48 hrs by Western blot analysis. The class given is cell-based. In short, it runs like this:
as §1

In assay [9] the test system is GTPase KRas (Homo sapiens), P01116 [G12V]. The experiment in a line: Inhibition of GFP-tagged KRAS G12V mutant (unknown origin) expressed in MDCK cells assessed as MARCK phosphorylation level at 5 uM incubated for 48 hrs by Western blot analysis (reference value: 1.00 +/- 0.13). It counts as cell-based.
For assay [10] the test system is unchanged. The experiment in a line: Inhibition of GFP-tagged KRAS G12V mutant (unknown origin) expressed in MDCK cells assessed as MARCK phosphorylation level at 10 uM incubated for 48 hrs by Western blot analysis (reference value: 1.00 +/- 0.13). It counts as cell-based.
The target of assay [11] is GTPase KRas (Homo sapiens) (UniProt P01116). The assay can be described thus: Inhibition of KRAS in human NCI-H358 cells assessed as MARCK phosphorylation level at 1 uM incubated for 48 hrs by Western blot analysis (reference value: 1.00 +/- 0.39). The class given is cell-based.
The subject of assay [12] is GTPase KRas (Homo sapiens), P01116 [G12V]. The experiment in a line: Inhibition of GFP-tagged KRAS G12V mutant (unknown origin) expressed in MDCK cells assessed as increase in MARCK phosphorylation level incubated for 48 hrs by Western blot analysis.
Assay [13] addresses GTPase KRas (Homo sapiens) (UniProt P01116). The experiment in a line: Inhibition of KRAS in human NCI-H358 cells assessed as MARCK phosphorylation level at 5 uM incubated for 48 hrs by Western blot analysis (reference value: 1.00 +/- 0.39). The class given is cell-based.
For assay [14] the target is unchanged. The assay can be described thus: Inhibition of KRAS in human NCI-H358 cells assessed as MARCK phosphorylation level at 10 uM incubated for 48 hrs by Western blot analysis (reference value: 1.00 +/- 0.39). It counts as cell-based.
Assay [15] has as its system GTPase KRas (Homo sapiens), P01116 [G12V]. The experiment in a line: Inhibition of GFP-tagged KRAS G12V mutant (unknown origin) expressed in MDCK cells assessed as reduction in Akt phosphorylation level incubated for 48 hrs by Western blot analysis. It counts as cell-based. The essentials: as §1
A further assay has as its target GTPase KRas (Homo sapiens, UniProt P01116, G12V). The experiment in a line: Inhibition of GFP-tagged KRAS G12V mutant (unknown origin) expressed in MDCK cells cotransfected with mCherry-CAXX assessed as increase in KRAS G12V-plasma membrane dissociation incubated for 48 hrs by quantitative confocal microscopic method. It counts as cell-based. The essentials:
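MDCK cells stably co-expressing mGFP-K-RasG12V and mCherry-CAAX (endomembrane marker) treated with a range of compound concentrations for 48h. Cells fixed in 4% paraformaldehyde, imaged by confocal microscopy. PM dissociation scored as the fraction of mCherry-CAAX co-localized with GFP-K-RasG12V (Manders coefficient). IC50 estimated from dose-response plots from three independent experiments.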

Assay [16] concerns GTPase KRas (Homo sapiens), P01116 [G12V,S181A]. The assay can be described thus: Inhibition of GFP-tagged KRAS G12V/S181A mutant (unknown origin) expressed in MDCK cells cotransfected with mCherry-CAXX assessed as reduction in KRAS G12V-plasma membrane dissociation incubated for 48 hrs by quantitative confocal microscopic method. The class given is cell-based.
GTPase KRas (Homo sapiens), P01116 [G12V,S181A], sequence (P01116 1-164 with tags or gaps G12V,S181A): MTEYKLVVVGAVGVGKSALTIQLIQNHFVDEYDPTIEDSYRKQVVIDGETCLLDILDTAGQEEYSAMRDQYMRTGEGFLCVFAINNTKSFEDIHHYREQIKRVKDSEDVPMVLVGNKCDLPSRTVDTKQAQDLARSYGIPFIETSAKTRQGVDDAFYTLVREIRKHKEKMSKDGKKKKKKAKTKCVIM

GTPase KRas, sequence (P01116 whole entry G12V): as the sequence (P01116 whole entry G12V) above

The term pIC50 denotes −log10 of the IC50, conventionally taken in molar units. Consider `COc1cc(/C=C/C(=O)c2ccc([N+](=O)[O-])cc2)cc(OC)c1OC`, for which the inhibition result in assay [1], in assay [4], in [8] and in assay [16] was “inactive” each time. The fold change (FC) is 2.8 in assay [2]; 1.31 in assay [3]; 2.65 in assay [5]; 1.76 in [9]; 2.85 in assay [10]; 1.89 in assay [11]. In addition, the fold change (FC) in assay [13] came to 1.92; in assay [14], 2.57. In addition, the inhibition entry in assay [6] and in assay [12] was “Dose-dependent effect” each time. The inhibition result in assay [7] and in assay [15] was “Active” throughout. In addition, the pIC50 on GTPase KRas was 5.15.

Take `COc1cc(/C=C/C(=O)c2ccc(N)cc2)cc(OC)c1OC`: at GTPase KRas, the pIC50 was 5.04.

As for `COc1cc(/C=C/C(=O)c2ccccn2)cc(OC)c1OC`, the pIC50 on GTPase KRas was 4.28.

Consider `COc1cc(C(=O)/C=C/c2c(F)cccc2F)cc(OC)c1OC`, for which the pIC50 on GTPase KRas is 5.13.

Consider `COc1cc(/C=C/C(=O)c2ccc(Br)cc2)cc(OC)c1OC`, for which the pIC50 at GTPase KRas is 4.61.

`COc1cc(C(=O)/C=C/c2ccc([N+](=O)[O-])cc2)cc(OC)c1OC`: at GTPase KRas, the pIC50 was 5.09.

For `COc1ccc(C(=O)/C=C/c2cc(OC)c(OC)c(OC)c2)cc1`, the pIC50 at GTPase KRas was 5.08.

As to `COc1cc(/C=C/C(=O)c2c(F)cccc2F)cc(OC)c1OC`, on GTPase KRas, the pIC50 is 5.09.

With `COc1cc(/C=C/C(=O)c2ccc(F)cc2)cc(OC)c1OC`, at GTPase KRas, the pIC50 was 4.80.

With `COc1cc(/C=C/C(=O)c2ccc(N(C)C)cc2)cc(OC)c1OC`, the inhibition entry in assay [4] was “inactive”. Moreover, the pIC50 on GTPase KRas is 5.13.
